The test system of series [1] is Staphylococcus aureus. Description: Antibacterial activity against methicillin-resistant Staphylococcus aureus assessed as bacterial growth inhibition measured during 24 hrs incubation at 37 degC by two-fold serial dilution technique. It counts as functional. The gist of the method: (§1)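 Clinical isolates grown to mid-log phase in Mueller-Hinton broth, diluted 1000-fold, inoculated at 10⁵ CFU/mL in MHB in 96-well microtiter plates. Two-fold serial dilutions gave final concentrations of […]. Oxacillin and norfloxacin were the positive controls. Growth was read as absorbance at 650 nm. MIC is the lowest concentration giving complete growth inhibition.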

For series [2], the system named is Staphylococcus aureus. Nature of the series: Antibacterial activity against quinolone-resistant Staphylococcus aureus CCARM 3505 assessed as bacterial growth inhibition measured during 24 hrs incubation at 37 degC by two-fold serial dilution technique. To be noted: CCARM 3505, 24 h. It counts as functional. The gist of the method:
as §1

The subject of series [3] is Staphylococcus aureus. Description: Antibacterial activity against methicillin-resistant Staphylococcus aureus CCARM 3506 assessed as bacterial growth inhibition measured during 24 hrs incubation at 37 degC by two-fold serial dilution technique. The format is functional. As to conditions: CCARM 3506, 24 h. Summed up:
as §1

Series [4] deals with Staphylococcus aureus. Description: Antibacterial activity against quinolone-resistant Staphylococcus aureus CCARM 3519 assessed as bacterial growth inhibition measured during 24 hrs incubation at 37 degC by two-fold serial dilution technique. It counts as functional. As to conditions: CCARM 3519, 24 h. Summed up:
as §1

For series [5], the system named is Staphylococcus aureus. Nature of the series: Antibacterial activity against methicillin-resistant Staphylococcus aureus CCARM 3167 assessed as bacterial growth inhibition measured during 24 hrs incubation at 37 degC by two-fold serial dilution technique. As to conditions: CCARM 3167, 24 h. It counts as functional. Summed up:
as §1

Series [6] deals with HeLa. Nature of the series: Cytotoxicity against human HeLa cells assessed as cell growth inhibition at 4 ug/ml measured after 48 hrs by MTT assay. It counts as cell-based. A general note: Tetrazolium dyes change colour on reduction, which living cells bring about.
Series [7] has as its system HeLa. Description: Cytotoxicity against human HeLa cells assessed as cell growth inhibition measured after 48 hrs by MTT assay. It counts as cell-based. Summed up:
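HeLa cells grown in DMEM with 10% FBS and penicillin-streptomycin (100 U/mL) at 37 °C in 5% CO2. Cells were split with trypsin at 80-90% confluence and used at passage 3. About 1×10⁴ cells/well were seeded and left overnight to attach. Cells were exposed to compounds for 48 h, then given MTT (5 mg/mL in PBS stock) for 4 h. Medium was removed and formazan read.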

Series [8] has as its system Staphylococcus aureus. Description: Ratio of norfloxacin MIC to compound MIC for Staphylococcus aureus CCARM 3167. The format is functional.
Series [9] has as its system Staphylococcus aureus. Nature of the series: Ratio of oxacillin MIC to compound MIC for Staphylococcus aureus CCARM 3167. It counts as functional.
Series [10] deals with HeLa. Description: Cytotoxicity against human HeLa cells assessed as cell growth inhibition at 1 ug/ml measured after 48 hrs by MTT assay. It counts as cell-based.
Series [11] has as its system HeLa. Description: Cytotoxicity against human HeLa cells assessed as cell growth inhibition at 2 ug/ml measured after 48 hrs by MTT assay. It counts as cell-based.

Each structure is given as a SMILES string. ≈ marks a conversion by molar mass, not a printed value.

As for `O=C(O)CN1C(=O)/C(=C/c2cn(-c3ccccc3)nc2-c2ccc(Cl)cc2Cl)SC1=S`, the MIC (as a rule, the least concentration at which growth counts as inhibited) in the series on Staphylococcus aureus [1] was found to be 4 µg/mL (≈ 8.16 µM).

As to `CCn1cc(C(=O)O)c(=O)c2cc(F)c(N3CCNCC3)cc21` [NORFLOXACIN], the minimal inhibitory concentration (MIC) in the series with Staphylococcus aureus [2] was > 64 µg/mL; in the series on Staphylococcus aureus [3], 4 µg/mL (≈ 12.5 µM); in the series on Staphylococcus aureus [4] it was > 64 µg/mL; in the series with Staphylococcus aureus [5], 8 µg/mL (≈ 25.1 µM).

For the compound `Cc1nn(-c2ccccc2)c(Oc2ccc(Cl)cc2Cl)c1/C=C1\SC(=S)N([C@H](C(=O)O)C(C)C)C1=O`, the MIC in the series with Staphylococcus aureus [2], in the series with Staphylococcus aureus [3], in the series with Staphylococcus aureus [4] and in the series on Staphylococcus aureus [5] was 4 µg/mL (≈ 7.11 µM) in each case. For the same compound, in the series on HeLa [6], the Activity result is reported as “Non-toxic”. Also, the concentration for half-maximal inhibition (IC50) (in general, the midpoint of a concentration-inhibition curve) in the series with HeLa [7] is 10.4 µg/mL (≈ 18.5 µM).

Consider `CCC(C)[C@@H](C(=O)O)N1C(=O)/C(=C/c2c(C)nn(-c3ccccc3)c2Oc2ccccc2C)SC1=S` (stereo not given in full), for which the minimum inhibitory concentration (MIC) in the series on Staphylococcus aureus [2] was found to be 4 µg/mL (≈ 7.67 µM); in the series with Staphylococcus aureus [3], 4 µg/mL (≈ 7.67 µM); in the series with Staphylococcus aureus [4] it was 4 µg/mL (≈ 7.67 µM); in the series on Staphylococcus aureus [5] it was 2 µg/mL (≈ 3.83 µM).

Turning to `Cc1nn(-c2ccccc2)c(Oc2ccc(F)cc2)c1/C=C1\SC(=S)N(CC(=O)O)C1=O`, the MIC in the series on Staphylococcus aureus [2], with Staphylococcus aureus [3], in the series on Staphylococcus aureus [4] and with Staphylococcus aureus [5] was > 64 µg/mL in each case.

`Cc1nn(-c2ccccc2)c(Oc2ccc(Cl)cc2Cl)c1/C=C1\SC(=S)N([C@@H](CC(C)C)C(=O)O)C1=O`: the minimal inhibitory concentration (MIC) in the series with Staphylococcus aureus [2], in the series with Staphylococcus aureus [3], with Staphylococcus aureus [4] and in the series on Staphylococcus aureus [5] was 4 µg/mL (≈ 6.94 µM) throughout.

With `Cc1nn(-c2ccccc2)c(Cl)c1/C=C1\SC(=S)N([C@@H](CC(C)C)C(=O)O)C1=O`, the MIC with Staphylococcus aureus [2] came to 32 µg/mL (≈ 71.1 µM); in the series with Staphylococcus aureus [3], 32 µg/mL (≈ 71.1 µM); with Staphylococcus aureus [4], 32 µg/mL (≈ 71.1 µM); in the series on Staphylococcus aureus [5] it was 16 µg/mL (≈ 35.6 µM).

Consider `CCC(C)[C@@H](C(=O)O)N1C(=O)/C(=C/c2c(C)nn(-c3ccccc3)c2Oc2ccc(Cl)cc2Cl)SC1=S` (stereo not given in full), for which the MIC with Staphylococcus aureus [2] was determined as 2 µg/mL (≈ 3.47 µM); in the series with Staphylococcus aureus [3] it was 1 µg/mL (≈ 1.73 µM); in the series on Staphylococcus aureus [4], 2 µg/mL (≈ 3.47 µM); with Staphylococcus aureus [5] it was 1 µg/mL (≈ 1.73 µM). For the same compound, the Ratio is 8 in the series with Staphylococcus aureus [8] and 64 with Staphylococcus aureus [9]. Besides, in the series with HeLa [10], the Activity entry was “Non-toxic”. Besides, in the series with HeLa [7], the IC50 is 6.43 µg/mL (≈ 11.2 µM).

`Cc1ccc(Oc2c(/C=C3\SC(=S)N([C@H](C(=O)O)C(C)C)C3=O)c(C)nn2-c2ccccc2)cc1`: the minimum inhibitory concentration (MIC) in the series with Staphylococcus aureus [2], in the series with Staphylococcus aureus [3], in the series on Staphylococcus aureus [4] and with Staphylococcus aureus [5] was 4 µg/mL (≈ 7.88 µM) each time.

As to `CCC(C)[C@@H](C(=O)O)N1C(=O)/C(=C/c2c(C)nn(-c3ccccc3)c2Oc2ccc(F)cc2)SC1=S` (stereo not given in full), the MIC with Staphylococcus aureus [2] came out at 8 µg/mL (≈ 15.2 µM); in the series on Staphylococcus aureus [3], 4 µg/mL (≈ 7.61 µM); in the series on Staphylococcus aureus [4] it was 8 µg/mL (≈ 15.2 µM); with Staphylococcus aureus [5], 2 µg/mL (≈ 3.8 µM).

As to `Cc1nn(-c2ccccc2)c(Oc2cccc(Cl)c2)c1/C=C1\SC(=S)N(CC(=O)O)C1=O`, the MIC with Staphylococcus aureus [2] was determined as 8 µg/mL (≈ 16.5 µM); with Staphylococcus aureus [3], 16 µg/mL (≈ 32.9 µM); with Staphylococcus aureus [4], 16 µg/mL (≈ 32.9 µM); with Staphylococcus aureus [5], 16 µg/mL (≈ 32.9 µM).

In the case of `CCC(C)[C@@H](C(=O)O)N1C(=O)/C(=C/c2c(C)nn(-c3ccccc3)c2Oc2ccc(C)cc2C)SC1=S` (stereo not given in full), the minimal inhibitory concentration (MIC) in the series on Staphylococcus aureus [2], with Staphylococcus aureus [3], in the series with Staphylococcus aureus [4] and with Staphylococcus aureus [5] was 2 µg/mL (≈ 3.73 µM) throughout.

Consider `Cc1cccc(Oc2c(/C=C3\SC(=S)N(CC(=O)O)C3=O)c(C)nn2-c2ccccc2)c1`, for which the MIC in the series on Staphylococcus aureus [2] came to 32 µg/mL (≈ 68.7 µM); in the series on Staphylococcus aureus [3], 16 µg/mL (≈ 34.4 µM); in the series on Staphylococcus aureus [4], 16 µg/mL (≈ 34.4 µM); in the series on Staphylococcus aureus [5], 16 µg/mL (≈ 34.4 µM).

On to `COc1ccccc1Oc1c(/C=C2\SC(=S)N(CC(=O)O)C2=O)c(C)nn1-c1ccccc1`, for which the MIC with Staphylococcus aureus [2], in the series with Staphylococcus aureus [3], in the series on Staphylococcus aureus [4] and in the series on Staphylococcus aureus [5] was > 64 µg/mL in each case.

Turning to `Cc1nn(-c2ccccc2)c(Oc2cccc(C(F)(F)F)c2)c1/C=C1\SC(=S)N(CC(=O)O)C1=O`, the MIC in the series on Staphylococcus aureus [2] was 32 µg/mL (≈ 61.6 µM); in the series with Staphylococcus aureus [3], 32 µg/mL (≈ 61.6 µM); in the series on Staphylococcus aureus [4] it was 32 µg/mL (≈ 61.6 µM); with Staphylococcus aureus [5] it was 16 µg/mL (≈ 30.8 µM).

In the case of `Cc1nn(-c2ccccc2)c(Oc2ccc(Br)cc2)c1/C=C1\SC(=S)N([C@@H](CC(C)C)C(=O)O)C1=O`, the MIC in the series with Staphylococcus aureus [2], in the series on Staphylococcus aureus [3], in the series with Staphylococcus aureus [4] and in the series on Staphylococcus aureus [5] was 4 µg/mL (≈ 6.82 µM) throughout. Further, in the series on HeLa [11], the Activity result is reported as “Non-toxic”. Moreover, in the series with HeLa [7], the IC50 came out at 12.3 µg/mL (≈ 21 µM).

With `CCC(C)[C@@H](C(=O)O)N1C(=O)/C(=C/c2c(C)nn(-c3ccccc3)c2Oc2cccc(Cl)c2)SC1=S` (stereo not given in full), the MIC was found to be 8 µg/mL (≈ 14.8 µM) in the series on Staphylococcus aureus [2], 8 µg/mL (≈ 14.8 µM) in the series with Staphylococcus aureus [3], 8 µg/mL (≈ 14.8 µM) with Staphylococcus aureus [4] and 4 µg/mL (≈ 7.38 µM) in the series with Staphylococcus aureus [5].

Consider `Cc1ccc(Oc2c(/C=C3\SC(=S)N(CC(=O)O)C3=O)c(C)nn2-c2ccccc2)c(C)c1`, for which the minimal inhibitory concentration (MIC) came to 16 µg/mL (≈ 33.4 µM) in the series with Staphylococcus aureus [2], 8 µg/mL (≈ 16.7 µM) in the series on Staphylococcus aureus [3], 16 µg/mL (≈ 33.4 µM) in the series on Staphylococcus aureus [4] and 8 µg/mL (≈ 16.7 µM) in the series on Staphylococcus aureus [5].

`Cc1nn(-c2ccccc2)c(Cl)c1/C=C1\SC(=S)N([C@H](C(=O)O)C(C)C)C1=O`: the MIC in the series with Staphylococcus aureus [2] turned out to be 32 µg/mL (≈ 73.4 µM); in the series with Staphylococcus aureus [3], 32 µg/mL (≈ 73.4 µM); with Staphylococcus aureus [4], 32 µg/mL (≈ 73.4 µM); in the series on Staphylococcus aureus [5], 16 µg/mL (≈ 36.7 µM).

For the compound `Cc1nn(-c2ccccc2)c(Oc2ccc(Cl)cc2)c1/C=C1\SC(=S)N([C@H](C(=O)O)C(C)C)C1=O`, the minimal inhibitory concentration (MIC) in the series on Staphylococcus aureus [2], in the series with Staphylococcus aureus [3], in the series on Staphylococcus aureus [4] and in the series with Staphylococcus aureus [5] was 4 µg/mL (≈ 7.57 µM) each time.

For the origin of these results see ChEMBL document CHEMBL2321826, “Synthesis and antibacterial evaluation of rhodanine-based 5-aryloxy pyrazoles against selected methicillin resistant and quinolone-resistant Staphylococcus aureus (MRSA and QRSA)” (Eur J Med Chem, 2013).
